Test results from ChEMBL document CHEMBL2412975 (Bioorg Med Chem, 2013).

What was measured:
[1] = Apparent clearance in human liver microsomes; format: ADME, Microsome; settings: read-out: CLH(app)
[2] = Cmax in rat at 5 mg/kg, po; format: ADME, organism-based; design: dose 5 mg/kg, route oral; settings: in vivo
Method in brief: (§1)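 Rat PK. Oral dose 5 mg/kg given in 0.5% methylcellulose. Cmax and AUC are reported as free drug concentrations. Bioavailability is taken relative to a 1 mg/kg intravenous dose.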

Rattus norvegicus [3] = test: AUC in rat at 5 mg/kg, po; format: ADME, organism-based, Plasma; design: dose 5 mg/kg, route oral; settings: in vivo; method in brief: as §1
[4] = Half life in rat; format: ADME, organism-based; settings: in vivo; method in brief: as §1
Rattus norvegicus [5] = test: Oral bioavailability in rat at 5 mg/kg; format: ADME, organism-based; settings: in vivo; method in brief: as §1
[6] = Volume of distribution at steady state in rat at 1 mg/kg, iv; format: ADME, organism-based; design: dose 1 mg/kg, route intravenous; settings: in vivo, read-out: Vdss
Method in brief: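 Rat, single intravenous dose of 1 mg/kg. Steady-state volume of distribution comes from the plasma profile.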

[7] = Lipophilicity, log D of the compound; format: physicochemical; settings: octanol/water
[8] = Metabolic stability in human liver microsomes assessed as compound remaining after 1 hr; format: ADME, Microsome; settings: read-out: Stability
Method in brief: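 Human liver microsomes incubated with compound for 1 h. Read-out is percent of parent remaining.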

SMILES | CLint scaled [1] [mL/min/kg] | further results
CC(C)[C@H](CO)NC(=O)C[C@H]1CC[C@H](c2ccc(N3CCOc4ncnc(N)c4C3=O)cc2)CC1 | < 8 | –
Nc1ncnc2c1C(=O)N(c1ccc([C@H]3CC[C@H](CC(=O)N4CCCC4)CC3)cc1)CCO2 | 15 | –
Nc1ncnc2c1C(=O)N(c1ccc([C@H]3CC[C@H](CC(=O)N4CC[C@@H](O)C4)CC3)cc1)CCO2 | < 8 | –
Nc1ncnc2c1C(=O)N(c1ccc([C@H]3CC[C@H](CC(=O)N4CC(O)C4)CC3)cc1)CCO2 | < 8 | –
CC(=O)N1CCC(c2ccc(N3CCOc4ncnc(N)c4C3=O)cc2)CC1 | < 8 | –
CC(C)C(=O)N1CCC(c2ccc(N3CCOc4ncnc(N)c4C3=O)cc2)CC1 | 11 | –
Nc1ncnc2c1C(=O)N(c1ccc(C3CCN(C(=O)C4CCOCC4)CC3)cc1)CCO2 | < 8 | –
Nc1ncnc2c1C(=O)N(c1ccc(C3CCN(C(=O)c4cnon4)CC3)cc1)CCO2 | < 8 | –
Nc1ncnc2c1C(=O)N(c1ccc(C3CCN(C(=O)c4ccccc4)CC3)cc1)CCO2 | < 8 | –
Nc1ncnc2c1C(=O)N(c1ccc(C3CCN(C(=O)c4ccno4)CC3)cc1)CCO2 | 13 | –
N#CC[C@H]1CC[C@H](c2ccc(N3CCOc4ncnc(N)c4C3=O)cc2)CC1 | < 8 | Cmax [2]: 174 ng/mL; AUC (Rattus norvegicus [3]): 801 ng·h/mL; half-life [4]: 3.1 h; F (Rattus norvegicus [5]): 85%; Vd [6]: 2 L/kg
CC(C)(N)C[C@H]1CC[C@H](c2ccc(N3CCOc4ncnc(N)c4C3=O)cc2)CC1 | 12 | –
Cc1noc(C[C@H]2CC[C@H](c3ccc(N4CCOc5ncnc(N)c5C4=O)cc3)CC2)n1 | < 8 | Cmax [2]: 118 ng/mL; AUC (Rattus norvegicus [3]): 727 ng·h/mL; logD [7]: 2.3; half-life [4]: 2.7 h; F (Rattus norvegicus [5]): 53%; Vd [6]: 1.2 L/kg
Cc1nc(N)c2c(n1)OCCN(c1ccc([C@H]3CC[C@H](CC(=O)O)CC3)cc1)C2=O | < 8 | –
Nc1ccnc2c1C(=O)N(c1ccc([C@H]3CC[C@H](CC(=O)O)CC3)cc1)CCO2 | 8.4 | –
Nc1ncnc2c1C(=O)N(c1ccc([C@H]3CC[C@H](CCC(=O)O)CC3)cc1)CCO2 | < 8 | –
CN(CC(=O)O)C(=O)C[C@H]1CC[C@H](c2ccc(N3CCOc4ncnc(N)c4C3=O)cc2)CC1 | < 8 | –
Nc1ncnc2c1C(=O)N(c1ccc([C@H]3CC[C@H](Cc4nnn[nH]4)CC3)cc1)CCO2 | < 8 | –
NC(=O)C[C@H]1CC[C@H](c2ccc(N3CCOc4ncnc(N)c4C3=O)cc2)CC1 | < 8 | Cmax [2]: 273 ng/mL; AUC (Rattus norvegicus [3]): 810 ng·h/mL; half-life [4]: 4.3 h; F (Rattus norvegicus [5]): 88%; Vd [6]: 1.6 L/kg
CCNC(=O)C[C@H]1CC[C@H](c2ccc(N3CCOc4ncnc(N)c4C3=O)cc2)CC1 | < 8 | –
Nc1ncnc2c1C(=O)N(c1ccc([C@H]3CC[C@H](CC(=O)NC4CCCC4)CC3)cc1)CCO2 | 39 | –

Now from value to compound, other results behind:

CLint scaled [1] [mL/min/kg] | SMILES | further results
< 8 | Nc1ncnc2c1C(=O)N(c1ccc(C3CCN(C(=O)[C@H]4CC[C@@H](O)CC4)CC3)cc1)CCO2 | –
< 8 | Nc1ncnc2c1C(=O)N(c1ccc([C@H]3CC[C@H](CC(=O)N4CCOCC4)CC3)cc1)CCO2 | Cmax [2]: 425 ng/mL; AUC (Rattus norvegicus [3]): 838 ng·h/mL; half-life [4]: 2 h; F (Rattus norvegicus [5]): 77%; Vd [6]: 1.2 L/kg
9 | CN1CCN(C(=O)C[C@H]2CC[C@H](c3ccc(N4CCOc5ncnc(N)c5C4=O)cc3)CC2)CC1=O | –
107 | COC1CCN(C(=O)C[C@H]2CC[C@H](c3ccc(N4CCOc5ncnc(N)c5C4=O)cc3)CC2)CC1 | –
41 | Nc1ncnc2c1C(=O)N(c1ccc(C3CCN(C(=O)C4CCCCC4)CC3)cc1)CCO2 | –
12 | Nc1ncnc2c1C(=O)N(c1ccc(C3CCN(C(=O)c4ccon4)CC3)cc1)CCO2 | –
< 8 | CC(C)(O)C[C@H]1CC[C@H](c2ccc(N3CCOc4ncnc(N)c4C3=O)cc2)CC1 | Cmax [2]: 171 ng/mL; AUC (Rattus norvegicus [3]): 1260 ng·h/mL; half-life [4]: 2.6 h; F (Rattus norvegicus [5]): 100%; Vd [6]: 1.3 L/kg
< 8 | Cc1nnc(C[C@H]2CC[C@H](c3ccc(N4CCOc5ncnc(N)c5C4=O)cc3)CC2)o1 | –
< 8 | Cc1nnc(C[C@H]2CC[C@H](c3ccc(N4CCOc5ncnc(N)c5C4=O)cc3)CC2)s1 | –
< 8 | Cc1nnc(C[C@H]2CC[C@H](c3ccc(N4CCOc5ncnc(N)c5C4=O)cc3)CC2)[nH]1 | –
< 8 | Cc1nnc(C[C@H]2CC[C@H](c3ccc(N4CCOc5ncnc(N)c5C4=O)cc3)CC2)n1C | –
82 | Cc1noc(CC[C@H]2CC[C@H](c3ccc(N4CCOc5ncnc(N)c5C4=O)cc3)CC2)n1 | –
11 | Nc1ncnc2c1CN(c1ccc([C@H]3CC[C@H](CCO)CC3)cc1)CCO2 | –
< 8 | Nc1ncnc2c1C(=O)N(c1ccc([C@H]3CC[C@H](CC(=O)O)CC3)cc1)CCO2 [PF-04620110] | Cmax [2]: 225 ng/mL; AUC (Rattus norvegicus [3]): 565 ng·h/mL; remaining at 1 h [8]: 93%; half-life [4]: 7.3 h; Vd [6]: 1.8 L/kg
